In PMC12709667 (Journal of Clinical Pharmacology, 2025):
pIC50: −log10 of the molar value.

Assays:
[1] = First-in-human study, single ascending dose; format: in vivo
BCRP = target: T1, BCRP (Homo sapiens, UniProt Q9UNQ0); experiment: DDI perpetrator study: rosuvastatin probe; format: in vivo; conditions: miricorilant 400 mg once daily as perpetrator
T1 sequence (Q9UNQ0 1-655): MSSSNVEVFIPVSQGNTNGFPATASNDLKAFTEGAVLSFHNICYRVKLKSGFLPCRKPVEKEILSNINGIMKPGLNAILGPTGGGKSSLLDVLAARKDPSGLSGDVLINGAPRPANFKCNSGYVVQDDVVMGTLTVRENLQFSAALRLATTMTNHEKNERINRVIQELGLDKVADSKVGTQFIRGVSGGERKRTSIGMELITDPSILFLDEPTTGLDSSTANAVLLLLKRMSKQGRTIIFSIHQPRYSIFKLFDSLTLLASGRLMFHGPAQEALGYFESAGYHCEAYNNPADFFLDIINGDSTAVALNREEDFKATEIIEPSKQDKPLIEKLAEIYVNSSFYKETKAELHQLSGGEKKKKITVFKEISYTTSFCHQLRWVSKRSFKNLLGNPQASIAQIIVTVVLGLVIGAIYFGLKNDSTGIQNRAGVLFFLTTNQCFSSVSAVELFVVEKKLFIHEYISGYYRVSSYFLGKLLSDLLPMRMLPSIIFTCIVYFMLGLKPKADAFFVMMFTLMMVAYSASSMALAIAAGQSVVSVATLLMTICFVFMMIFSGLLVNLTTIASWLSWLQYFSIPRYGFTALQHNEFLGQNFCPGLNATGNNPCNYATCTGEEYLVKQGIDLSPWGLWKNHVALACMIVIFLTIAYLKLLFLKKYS

[2] = [14C] ADME study in male albino CD1 mice; format: in vivo, mouse
Outline: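 Male albino CD1 mice received one oral dose of 50 mg/kg (5 MBq/kg) [14C]-labelled test compound. Blood and plasma were counted for total radioactivity. Urine and faeces were collected for excretion balance, and plasma, urine and faeces were used for metabolite profiling.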

[3] = Animal and human ADME studies, summary of excretion; format: in vivo; conditions: animal and human ADME studies (Abstract)
UGT1A3 [4] = target: T2, UGT1A3 (Homo sapiens, UniProt P35503); experiment: Phase 2 enzyme inhibition; format: in vitro ADME
T2 sequence (P35503 29-534): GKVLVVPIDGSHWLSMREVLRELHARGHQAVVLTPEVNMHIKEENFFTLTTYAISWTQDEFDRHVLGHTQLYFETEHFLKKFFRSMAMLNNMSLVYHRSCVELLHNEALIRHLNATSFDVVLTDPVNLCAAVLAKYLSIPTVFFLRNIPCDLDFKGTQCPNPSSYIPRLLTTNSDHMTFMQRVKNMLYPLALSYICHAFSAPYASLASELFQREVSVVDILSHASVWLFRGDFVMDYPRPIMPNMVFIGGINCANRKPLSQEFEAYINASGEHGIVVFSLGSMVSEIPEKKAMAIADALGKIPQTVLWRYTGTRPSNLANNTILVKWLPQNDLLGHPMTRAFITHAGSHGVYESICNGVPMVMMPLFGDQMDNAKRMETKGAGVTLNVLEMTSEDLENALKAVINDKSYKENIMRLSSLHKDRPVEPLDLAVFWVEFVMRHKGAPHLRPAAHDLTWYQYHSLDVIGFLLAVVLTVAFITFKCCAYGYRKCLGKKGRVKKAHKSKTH

[5] = In vitro blood/plasma partitioning; format: in vitro ADME; conditions: human, whole blood
Outline: (§1)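 Test compound was added to rat, monkey or human whole blood and incubated, then centrifuged to obtain plasma. The plasma concentration was measured by LC-MS. It was compared with the concentration in directly spiked plasma of the same species.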

[6] = In vitro blood/plasma partitioning; format: in vitro ADME; conditions: rat, whole blood
Outline: as §1

CYP3A4 [7] = conditions: miricorilant 400 mg once daily as perpetrator
CYP2C8 = target: T3, CYP2C8 (Homo sapiens, UniProt P10632); experiment: DDI perpetrator study: repaglinide probe; format: in vivo; conditions: miricorilant 400 mg once daily as perpetrator
T3 sequence (P10632 1-490): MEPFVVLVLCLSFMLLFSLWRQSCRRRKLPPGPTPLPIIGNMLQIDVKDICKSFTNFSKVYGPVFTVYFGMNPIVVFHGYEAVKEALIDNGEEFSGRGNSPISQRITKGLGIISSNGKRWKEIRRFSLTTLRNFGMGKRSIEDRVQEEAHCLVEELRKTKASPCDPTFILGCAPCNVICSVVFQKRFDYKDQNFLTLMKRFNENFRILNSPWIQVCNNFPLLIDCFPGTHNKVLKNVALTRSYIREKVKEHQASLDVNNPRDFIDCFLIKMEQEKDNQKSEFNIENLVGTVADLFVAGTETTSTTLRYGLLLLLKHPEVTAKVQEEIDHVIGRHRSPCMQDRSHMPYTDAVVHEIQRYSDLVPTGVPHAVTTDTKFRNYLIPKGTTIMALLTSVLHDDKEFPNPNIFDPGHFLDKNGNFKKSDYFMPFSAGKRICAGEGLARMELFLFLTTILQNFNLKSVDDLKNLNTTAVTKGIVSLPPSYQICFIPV

fatty liver disease = conditions: cited from earlier work
UGT1A3 [8] = target: T2, UGT1A3; experiment: Phase 2 enzyme substrate assessment; format: in vitro ADME
DDI perpetrator study = format: in vivo; conditions: human, plasma, oral, 400 mg
CYP1A2 = format: in vitro ADME, human; conditions: up to 10 µM, three donors
CYP3A4 [9] = target: CYP3A4 (Homo sapiens, UniProt P08684); experiment: biochemical; format: in vitro ADME
CYP3A4 (Homo sapiens, UniProt P08684), sequence (P08684 whole entry): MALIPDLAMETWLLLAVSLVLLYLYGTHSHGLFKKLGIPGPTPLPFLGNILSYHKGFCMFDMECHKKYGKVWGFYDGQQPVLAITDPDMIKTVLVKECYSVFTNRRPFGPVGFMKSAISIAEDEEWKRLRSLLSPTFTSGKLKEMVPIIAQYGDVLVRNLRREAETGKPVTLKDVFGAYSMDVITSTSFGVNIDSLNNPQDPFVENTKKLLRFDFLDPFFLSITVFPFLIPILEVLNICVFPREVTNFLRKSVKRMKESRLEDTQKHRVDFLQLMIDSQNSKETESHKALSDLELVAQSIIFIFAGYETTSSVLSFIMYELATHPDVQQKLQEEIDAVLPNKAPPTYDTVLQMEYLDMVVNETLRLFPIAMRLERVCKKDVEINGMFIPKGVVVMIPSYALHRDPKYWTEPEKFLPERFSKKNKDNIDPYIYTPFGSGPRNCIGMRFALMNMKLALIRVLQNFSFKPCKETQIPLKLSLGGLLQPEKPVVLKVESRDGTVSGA

For `O=c1[nH]c(=O)c(Cc2cccc(C(F)(F)F)c2)c([C@H]2CC[C@H](c3ccccc3)CC2)[nH]1` [miricorilant], the “increase in AUC0‐last, fed versus fasted” value ([1]; 900 mg SDD suspension) was “approximately 3.34 fold”, the “increase in Cmax, fed versus fasted” value ([1]; 900 mg SDD suspension) was “approximately 2.45 fold” and the “increase in AUC on administration with food” value ([1]; Discussion, dose and formulation not stated) was 2.3 fold. For the same compound, the half-life ([1]; human, plasma, oral, half‐life, single doses, healthy subjects) was ~20 h, the “clinical inhibition of BCRP” value (BCRP) was “moderate inhibitor” and the recovery of radioactivity ([2]; by 24 h postdose) was “quantitative recovery”. The “elimination of radioactivity in urine” value ([2]; single oral 50 mg/kg) was 0.13% ± 0.04%, the “fecal elimination of radioactivity” value ([2]; single oral 50 mg/kg) was 98.7% ± 2.48% and the “share of total radioactivity in plasma” value ([2]; single oral 50 mg/kg) was 69%. For the same compound, the “total radioactivity recovered in urine” value [3] was < 5%, the “inhibition of UGT1A3” value (UGT1A3 [4]) was “did not inhibit” and the blood plasma ratio [5] was 1.14. The blood plasma ratio [6] was 0.84, the “clinical inhibition of CYP3A4” value (CYP3A4 [7]) was “does not inhibit” and the “clinical inhibition of CYP2C8” value (CYP2C8) was “strong inhibitor”. For the same compound, the “efficacy in mouse models of fatty liver disease” value (fatty liver disease) was “shown efficacy”, the “Substrate of UGT1A3” value (UGT1A3 [8]) was “not a substrate” and the AUC (DDI perpetrator study) was 11.4 µg·h/mL. For the same compound, the Cmax at 10 study day (DDI perpetrator study) was 0.895 µg/mL, the Tmax at 10 study day (DDI perpetrator study) was 4 h and the half-life at 10 study day (DDI perpetrator study) was 12.2 h. For the same compound, the “induction of CYP1A2” value (CYP1A2) was “no induction”, the pIC50 (CYP3A4 [9]) was 5.47 and the “time dependence of CYP3A4 inhibition” value (CYP3A4 [9]) was “not time dependent”.
